Assay outcomes deposited in PubChem BioAssay by The Scripps Research Institute Molecular Screening Center.
HTRA1 inhibitor = HTRA1 serine protease inhibitors, primary screen, biochemical, fluorescence polarization, HTS | Q92743 | 340,000 compounds, 0.5% hits | inhibition, % at 5.96 µM | recombinant HTRA1, FP-rhodamine activity-based probe | AID 504803, 2011; in the data active = inhibition above about 36%;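 note: 0% = enzyme with DMSO and 100% = wells lacking enzyme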
Target sequence (Q92743 whole entry, looked up): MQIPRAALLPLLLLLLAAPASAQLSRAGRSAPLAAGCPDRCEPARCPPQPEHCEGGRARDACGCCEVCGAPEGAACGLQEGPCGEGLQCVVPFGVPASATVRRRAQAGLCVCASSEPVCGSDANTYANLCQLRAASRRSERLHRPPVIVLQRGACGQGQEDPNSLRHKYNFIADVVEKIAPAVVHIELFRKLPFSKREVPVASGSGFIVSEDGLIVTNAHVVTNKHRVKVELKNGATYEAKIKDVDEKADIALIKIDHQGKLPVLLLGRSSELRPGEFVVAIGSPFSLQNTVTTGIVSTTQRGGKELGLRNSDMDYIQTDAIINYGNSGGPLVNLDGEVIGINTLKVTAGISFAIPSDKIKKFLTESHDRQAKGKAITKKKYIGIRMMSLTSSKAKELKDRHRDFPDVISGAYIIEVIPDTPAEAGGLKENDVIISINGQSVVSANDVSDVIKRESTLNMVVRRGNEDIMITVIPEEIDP
SIAE inh = human SIAE inhibitors, primary screen, biochemical, fluorescence polarization, FP-Rh probe, 1536-well HTS | 370,000 compounds, 0.69% hits | inhibition, % at 9.66 µM | AID 1053197, 2014 | SIAE FP-Rh probe binding | Sialate O-acetylesterase (Homo sapiens), Q9HAT2;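 active = inhibition above a cutoff: mean of compounds within the control limits plus 3 SD of those, cut at about 17% in these data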;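 note: 0% = plate median of compound wells and 100% = probe without SIAE protein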
mABHD4 FP = ABHD4 inhibitors, primary screen, biochemical, fluorescence polarization, mouse. (Lyso)-N-acylphosphatidylethanolamine lipase (Mus musculus), Q8VD66. purified mABHD4, FP-Rh probe fluorescence polarization. inhibition, % at 8.92 µM. 370,000 compounds, 0.54% hits. AID 720543, 2013;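 active = inhibition exceeding the mean over every tested compound plus 3 SD, cut at about 30% in these data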;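 note: 0% = plate median of compound wells and 100% = S159A mutant with DMSO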
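Assay system: mouse ABHD4 enzyme, wild type / Also added: fluorescent activity-based probe FP-Rh / Doses: single nominal dose of 8.92 µM, 0.89% DMSO final / Timing: 45 min compound pre-incubation plus 60 min probe step, 25 °C / Signal: FP readout, ex 525 nm / em 598 nm / Control set: S159A mutant/DMSO as 100%, compound-well median as 0%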
TCR CD3 inh = inhibitors of human TCR-CD3 interaction, primary screen, biochemical, fluorescence, TAMRA-labeled TCR probe; inhibition, % at 9.4 µM; T-cell receptor (TCR); 360,000 compounds, 0.37% hits; in the data active = inhibition above about 19%;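 note: recombinant mutant TCR 2C K166C tagged with TAMRA read by polarization; 0% = receptor in buffer alone and 100% = receptor with positive control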
DAGLB inhibitor = DAGLB lipase inhibitors, primary screen, biochemical, fluorescence, HTS | Diacylglycerol lipase-beta (Homo sapiens), Q8NCG7 | HEK293T DAGLB membrane lysate, EnzChek fluorogenic substrate | inhibition, % at 5.17 µM | 340,000 compounds, 0.059% hits | AID 504411, 2011; in the data active = inhibition above about 34%;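 note: 0% = enzyme with vehicle and 100% = wells lacking enzyme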
SIAE confirm = human SIAE inhibitors, retest, confirmation, biochemical, fluorescence polarization, FP-Rh probe, triplicate; shares compounds with SIAE inh; SIAE FP-Rh activity-based probe; inhibition, % at 9.66 µM; 2,300 compounds, 13% hits;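 active = mean inhibition of the replicates above the hit cutoff set in the primary screen, cut at about 17% in these data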;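 note: 0% = SIAE with DMSO and probe and 100% = probe without SIAE; inhibitors lower polarization as more probe stays unbound to SIAE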
The depositor's hits bear a star. Most compounds without a hit are left out; they make up all but 1.5% or so of the library.

For O=S(=O)(N[C@H]1CCCC[C@@H]1N1CCOCC1)c1ccc(Cl)cc1 the results were SIAE inh 0 and mABHD4 FP 0.
`COc1ccc(NCC(=O)N/N=C(\C)c2cc3ccccc3o2)cc1` gave HTRA1 inhibitor 1, SIAE inh 18*, mABHD4 FP 4, TCR CD3 inh 2, DAGLB inhibitor -1 and SIAE confirm 8.
CC(C)C[C@H]1COc2cc(Br)ccc2S(=O)(=O)N1Cc1ccc(Cl)cc1 was read as SIAE inh -2, mABHD4 FP 2 and TCR CD3 inh 0.
Screening CNC(C)C(=O)NC(C(=O)N1CCCC1C(=O)Nc1cccc2ncccc12)C(C)C (configuration not stated) returned SIAE inh 0 and mABHD4 FP -3.
Cc1nc(N2CCN(c3ccccn3)CC2)c2c(C)c(C(=O)Nc3c(C)cc(Br)cc3C)sc2n1 was read as HTRA1 inhibitor -8, SIAE inh 17*, mABHD4 FP -10, TCR CD3 inh 6, DAGLB inhibitor 0 and SIAE confirm -19.
Screening CN(C)c1ccc(/C=N/N2C(=S)SC(C)(C)C2N(O)C(=O)Nc2ccc([N+](=O)[O-])cc2)cc1 (configuration not stated) returned HTRA1 inhibitor -12, SIAE inh 21*, mABHD4 FP 4, TCR CD3 inh 0, DAGLB inhibitor 5 and SIAE confirm 14.
COc1cccc(C(=O)NN=C2CCCC2)c1 was read as HTRA1 inhibitor -3, SIAE inh 4, mABHD4 FP 2, TCR CD3 inh 9 and DAGLB inhibitor -3.
`O=C(NNC(=O)C1CC1c1ccccc1)c1cccc([N+](=O)[O-])c1` (configuration not stated) gave HTRA1 inhibitor 4, SIAE inh 18*, mABHD4 FP -1, TCR CD3 inh -1, DAGLB inhibitor -6 and SIAE confirm 1.
For C[C@H]1C2CC(OC(=O)NCc3ccc(Cl)cc3)C(C2)[C@H]2CCCCN21 (some centres not stated) the results were SIAE inh 0 and mABHD4 FP 2.
Screening O=C(N/N=C/c1cc(Br)cc(Br)c1O)c1cccc(S(=O)(=O)N2CCOCC2)c1 returned HTRA1 inhibitor 8, SIAE inh 6, mABHD4 FP 7, TCR CD3 inh 9 and DAGLB inhibitor 4.
`Cc1cccc(NC(=S)N/N=C2\CC(C)(C)Oc3ccc(O)cc32)c1` gave HTRA1 inhibitor 7, SIAE inh 41*, mABHD4 FP 28, TCR CD3 inh -2, DAGLB inhibitor 2 and SIAE confirm 17.
For COc1ccccc1NC(=S)N/N=C/c1ccc(O)cc1 the results were HTRA1 inhibitor -2, SIAE inh 19*, mABHD4 FP 2, TCR CD3 inh -11, DAGLB inhibitor -4 and SIAE confirm -2.
Screening CCNc1nc(NCC)nc(N/N=C/c2ccc(O)c(O)c2)n1 returned HTRA1 inhibitor 32, SIAE inh 18*, mABHD4 FP 13, TCR CD3 inh 8, DAGLB inhibitor 1 and SIAE confirm 2.
`CC(=O)c1ccc(NC(=O)C(C)OC(=O)CCN=C2NS(=O)(=O)c3ccccc32)cc1` (configuration not stated) gave HTRA1 inhibitor -1, SIAE inh -3, mABHD4 FP -4, TCR CD3 inh -3 and DAGLB inhibitor -2.
Screening Cc1ccc([N+](=O)[O-])cc1NC(=S)NC(=O)C(C)(C)C returned HTRA1 inhibitor -2, SIAE inh -2, mABHD4 FP 0, TCR CD3 inh 6 and DAGLB inhibitor -2.
`O=S(=O)(Nc1cccc2[nH]ncc12)c1cccs1` gave HTRA1 inhibitor 0, SIAE inh 7, mABHD4 FP 3, TCR CD3 inh 2 and DAGLB inhibitor -1.
Cc1cc(N2CCN(CC(C)(C)O)C[C@@H]2C)ccc1N1CCN(Cc2ccccc2)[C@@H](C)C1 was read as SIAE inh 4, mABHD4 FP -1 and TCR CD3 inh 1.
For C[C@@H]1C=CCCO[C@]12C(=O)N(Cc1ccccc1C(F)(F)F)c1ccccc12 the results were SIAE inh -1, mABHD4 FP 0 and TCR CD3 inh 7.
`CN(C)c1ccc(CNc2ccc3c(c2)ncn3C(C)(C)C)cc1` gave HTRA1 inhibitor 11, SIAE inh 18*, mABHD4 FP 3, TCR CD3 inh 3, DAGLB inhibitor -2 and SIAE confirm 3.
`CC(=O)Nc1ccc(NC(=O)CSc2nncn2C)cc1` gave HTRA1 inhibitor 4, SIAE inh -6, mABHD4 FP 2, TCR CD3 inh 2 and DAGLB inhibitor -1.
Screening CC(Sc1nnc(NC2CC2)s1)C(=O)Nc1ccc(N2CCOCC2)cc1 (configuration not stated) returned HTRA1 inhibitor -4, SIAE inh -7, mABHD4 FP -2, TCR CD3 inh -6 and DAGLB inhibitor 1.
For Cn1nc([N+](=O)[O-])c(C(C#N)c2nc3ccccc3n2C)c(Cl)c1=O (configuration not stated) the results were HTRA1 inhibitor 21, SIAE inh 27*, mABHD4 FP 23, TCR CD3 inh 9, DAGLB inhibitor 25 and SIAE confirm 9.
Screening CCc1cccc2c(N=O)c(O)[nH]c12 returned HTRA1 inhibitor 13, SIAE inh 21*, mABHD4 FP -2, TCR CD3 inh 2, DAGLB inhibitor -3 and SIAE confirm 15.
COc1cccc(CNC(=O)c2cccc(NC(=O)C3=C(C)OCCS3)c2)c1 was read as HTRA1 inhibitor -4, SIAE inh 21*, mABHD4 FP -11, TCR CD3 inh -9, DAGLB inhibitor -2 and SIAE confirm -4.
For Nc1ccccc1SC(CC(=O)c1ccccc1)c1ccccc1 (configuration not stated) the results were HTRA1 inhibitor -8 and DAGLB inhibitor -11.
`Clc1ccc(-c2nc3ccccn3c2CN2CCCCC2)cc1` gave HTRA1 inhibitor -6, SIAE inh 4, mABHD4 FP -3, TCR CD3 inh -6 and DAGLB inhibitor -3.
Screening CCCc1cc(=O)oc2c(CN3CCCC3)c(O)c(Cl)cc12 returned HTRA1 inhibitor 5, SIAE inh 20*, mABHD4 FP 7, TCR CD3 inh 9, DAGLB inhibitor 4 and SIAE confirm 4.
For O=C(NC1=C(Nc2ccc(Cl)cc2)C(=O)c2ccccc2C1=O)c1ccccc1 the results were HTRA1 inhibitor 19, SIAE inh -11, mABHD4 FP 16, TCR CD3 inh -6 and DAGLB inhibitor 20.
